Source: PubChem BioAssay
T cruzi growth-1 – blocks T. cruzi growth in NIH3T3 culture; T. cruzi beta-gal in NIH3T3, GalScreen luminescence, 90 h; inhibition, % at 8.34 µM; 77,000 compounds, 5.9% hits; AID 624255;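 active = mean inhibition above about 93%, with at least 55% of replicates each passing it, limit read from the data, passing the limit was not always enough; inconclusive = only one of those two conditions holds; inactive = neither condition holds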
GASC1 inh – blocks human GASC-1 (KDM4C) demethylase activity | GST-KDM4C 2-372, H3K9me3 peptide, LANCE TR-FRET | inhibition, % at 12.5 µM | 96,000 compounds, 0.15% hits | AID 720574;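 active = mean replicate inhibition above about 25%, with at least 55% of replicates also reaching it, limit read from the data, passing the limit was not always enough; inconclusive = only one of those two conditions met; inactive = neither condition met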
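Assay system: GST-GASC-1 enzyme fragment 2-372 | Amount: 10 nM enzyme | Medium: HEPES buffer, pH 7.5, plus ascorbate | Reagent: H3K9me3 peptide substrate, Fe(II), 2-oxoglutarate | Doses: Single-point compound screen | Incubation: 30 min demethylation and 1 h detection at room temperature | Measured by: LANCE TR-FRET, excitation 340 nm, emissions 618 and 671 nm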
IDH1 mut inh – IDH1 R132H (human) inhibition. O75874. IDH1 R132H reductase, diaphorase/resazurin fluorescence, 60 min. 70,000 compounds, 0.18% hits. inhibition, % at 10 µM; in the data active = inhibition above about 34%; inconclusive = no clear call, values can overlap the other calls; inactive = below about 11%;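 note: 0% = DMSO and 100% = no enzyme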
Target sequence (O75874 whole entry R132H): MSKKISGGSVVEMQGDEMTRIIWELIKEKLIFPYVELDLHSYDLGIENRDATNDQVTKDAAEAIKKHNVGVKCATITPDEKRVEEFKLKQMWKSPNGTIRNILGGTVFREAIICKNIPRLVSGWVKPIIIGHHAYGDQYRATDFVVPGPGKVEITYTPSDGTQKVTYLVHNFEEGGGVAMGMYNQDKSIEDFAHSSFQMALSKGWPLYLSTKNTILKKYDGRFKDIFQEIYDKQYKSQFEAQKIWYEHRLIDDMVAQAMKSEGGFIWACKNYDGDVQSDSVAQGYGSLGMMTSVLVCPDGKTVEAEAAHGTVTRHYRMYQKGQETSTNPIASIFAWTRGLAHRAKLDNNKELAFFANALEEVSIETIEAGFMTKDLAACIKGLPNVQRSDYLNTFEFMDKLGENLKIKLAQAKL
T cruzi growth-2 – blocks T. cruzi growth in NIH3T3 host cells; shares compounds with T cruzi growth-1; AID 651739; T. cruzi beta-gal in NIH3T3, GalScreen luminescence, 90 h; 5,600 compounds, 72% hits; inhibition, % at 8.35 µM;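 active = mean replicate inhibition above about 95% and at least 55% of replicates individually reaching it, limit read from the data; inconclusive = only one of the two criteria is met; inactive = neither criterion is met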
T cruzi growth-3 – Trypanosoma cruzi proliferation inhibition | shares compounds with T cruzi growth-1 | T. cruzi beta-gal in NIH3T3, GalScreen luminescence, 90 h | inhibition, % at 2.09 µM | 5,600 compounds, 21% hits | AID 651740;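 active = mean inhibition above about 95%, with at least 55% of replicates also reaching it, limit read from the data; inconclusive = meets just one of the two conditions; inactive = meets neither condition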;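 note: plate controls were neutral control median for no effect and positive control median for full effect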
3T3 cytotox – NIH/3T3 (mouse) viability loss. shares compounds with T cruzi growth-1. cytotoxicity (signal decrease), % at 8.35 µM. 5,600 compounds, 14% hits. AID 651742. NIH/3T3 viability, CellTiter-Glo ATP luminescence, 90 h;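 active = mean signal decrease across replicates above about 35% based on untreated-well scatter, with enough replicates individually passing, limit read from the data; inconclusive = no rule stated though some were filed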;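 note: 0% = median of neutral control wells and 100% = median of positive control wells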
NIH3T3 tox 2 – cytotoxicity in mouse NIH/3T3 fibroblasts; shares compounds with T cruzi growth-1; NIH/3T3 viability, CellTiter-Glo ATP luminescence, 90 h; inhibition, % at 24.9 µM; 5,600 compounds, 56% hits; AID 651744;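 active = mean loss of cell viability signal at or above a set limit, and enough replicates individually reaching it; inconclusive = meets only the mean limit or only the replicate share; inactive = meets neither condition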;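 note: 0% = median of neutral control wells and 100% = median of positive control wells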
Numbers without * were called inactive; ? = inconclusive; · = not tested or not shown. Only a selection was taken, and hits are over-represented in it overall.

SMILES | T cruzi growth-1 | GASC1 inh | IDH1 mut inh | T cruzi growth-2 | T cruzi growth-3 | 3T3 cytotox | NIH3T3 tox 2
CC(C)C#Cc1cnc2c(c1)C(=O)N([C@H](C)CO)C[C@@H](C)[C@H](CN(C)C(=O)Nc1ccc(F)cc1)O2 | 63 | 1 | · | · | · | · | ·
OC[C@H]1Nc2ccc(-c3ccccc3)cc2[C@H]2[C@@H]1CCN2Cc1ccc(F)cc1 | 104* | 1 | · | 99* | 113* | 26 | 105*
O=C(c1ccncc1)N1CCCCN2[C@H](CO)[C@H](c3ccc(C#Cc4ccccn4)cc3)[C@@H]2C1 | 33 | 0 | · | · | · | · | ·
N#C[C@H]1[C@@H](c2ccc(C#Cc3ccccc3F)cc2)[C@@H](CO)N1C(=O)C1CC1 | 103* | -1 | 0 | 104* | 104* | 5 | 30*
C[C@@H]1CCCCO[C@@H](CN(C)CC2CCCCC2)[C@@H](C)CN([C@@H](C)CO)C(=O)c2cc(NS(C)(=O)=O)ccc2O1 | 104* | 0 | 3 | 59 | -3 | 0 | -19
C[C@H]1CN([C@@H](C)CO)S(=O)(=O)c2ccc(-c3ccc(F)cc3)cc2O[C@H]1CN(C)C(=O)C1CCC1 | 80 | 20 | · | · | · | · | ·
C[C@H]1CCCCO[C@H](CN(C)Cc2ccc3c(c2)OCO3)[C@@H](C)CN([C@@H](C)CO)C(=O)c2cc(NS(=O)(=O)c3ccc(F)cc3)ccc2O1 | 58 | 1 | 1 | · | · | · | ·
CCCC#Cc1ccc2c(c1)O[C@H](CN(C)S(=O)(=O)c1cccc(OC)c1)[C@H](C)CN([C@@H](C)CO)S2(=O)=O | · | 6 | 0 | · | · | · | ·
Cc1ccc(S(=O)(=O)N2C[C@H](O)COC[C@@H]3O[C@H](CC(=O)NCc4ccc5c(c4)OCO5)CC[C@H]32)cc1 | 36 | 2 | · | · | · | · | ·
CCCC(=O)Nc1ccc2c(c1)OC[C@@H](C)N(C(=O)CC1CC1)C[C@H](C)[C@H](OC)CN(C)C2=O | -4 | 0 | 0 | · | · | · | ·
CCN(C[C@H]1[C@H](c2ccc(-c3ccccc3)cc2)[C@H](CO)N1C(C)=O)C(C)=O | 106* | 0 | · | -23 | -67 | -2 | -2
COCC#Cc1ccc([C@@H]2[C@H]3CN(S(=O)(=O)c4ccccc4C)CCCCN3[C@H]2CO)cc1 | 94 | -1 | · | · | · | · | ·
CN1c2ccc(-c3cccc(F)c3)cc2[C@H]2[C@H](CCN2C(=O)c2ccc3c(c2)OCO3)[C@H]1CO | 36 | -4 | · | · | · | · | ·
Cc1cccc(-n2c(SCC(=O)Nc3ccc(Br)cc3F)nnc2-c2ccccc2)c1 | · | · | 0 | · | · | · | ·
CN1c2ccc(-c3ccc(F)cc3)cc2[C@H]2[C@H](CCN2C(=O)Cc2cccnc2)[C@H]1CO | ? | 3 | · | 92 | 55 | -16 | 10
Cc1ccc(S(=O)(=O)N(C)C[C@H]2Oc3c(cccc3N(C)C)C(=O)N([C@@H](C)CO)C[C@H]2C)cc1 | 102* | 2 | · | 76 | 20 | 24 | 10
Cc1ccc(S(=O)(=O)N(C)C[C@@H]2OCCCC[C@H](C)Oc3ccc(NS(=O)(=O)c4ccc(Cl)cc4)cc3C(=O)N([C@H](C)CO)C[C@H]2C)cc1 | 91 | 1 | -2 | · | · | · | ·
Cc1ncc([N+](=O)[O-])n1Cc1n[nH]c(=S)n1C | · | · | 0 | · | · | · | ·
C[C@@H]1CCCCO[C@H](CN(C)C(=O)C2CCCCC2)[C@H](C)CN([C@@H](C)CO)C(=O)c2cc(NC(=O)Nc3ccc(C(F)(F)F)cc3)ccc2O1 | 118* | 0 | · | 98* | 118* | -18 | -2
C[C@@H]1CN([C@H](C)CO)S(=O)(=O)c2ccc(C3=CCCC3)cc2O[C@H]1CN(C)S(=O)(=O)c1ccc(F)cc1 | 116* | 0 | · | 107* | 83 | 17 | 25*
Cc1ccc2ccc(C(Nc3ccccn3)c3ccccc3Cl)c(O)c2n1 (stereo not given) | · | · | 0 | · | · | · | ·
COc1ccccc1CNC(=O)C[C@@H]1CC[C@@H]2[C@H](COC[C@H](O)CN2Cc2ccc3c(c2)OCO3)O1 | 150* | 1 | · | 55 | -22 | -5 | 5
O=C(Nc1ccc2c(c1)[C@@H]1C[C@H](CC(=O)N3CCc4ccccc4C3)O[C@@H](CO)[C@@H]1O2)C1CCC1 | 44 | -2 | 0 | · | · | · | ·
O=C(O)c1ccc(Cl)c(S(=O)(=O)N2CCCC2C(=O)O)c1 (stereo not given) | · | · | 0 | · | · | · | ·
C[C@H](CO)N1C[C@H](C)[C@@H](CN(C)C(=O)Nc2ccc(F)cc2)Oc2cc(/C=C/c3ccccc3)ccc2S1(=O)=O | 124* | -3 | 0 | 109* | 98* | -1 | ?
SMILES | T cruzi growth-1 | GASC1 inh | IDH1 mut inh | T cruzi growth-2 | T cruzi growth-3 | 3T3 cytotox | NIH3T3 tox 2
CN(C)C(=O)c1cccc(-c2ccc([C@@H]3[C@H](CO)N4CCCCN(CCC(F)(F)F)C[C@@H]34)cc2)c1 | -4 | -1 | · | · | · | · | ·
C[C@H](CO)N1C[C@H](C)[C@@H](CN(C)Cc2ccccc2)OCCCC[C@H](C)Oc2ccc(NC(=O)c3ccccc3)cc2C1=O | 86 | -1 | 2 | · | · | · | ·
Cc1ccc(S(=O)(=O)Nc2ccc3c(c2)C(=O)N([C@H](C)CO)C[C@@H](C)[C@@H](CN(C)CC2CCCCC2)OCCCC[C@@H](C)O3)cc1 | ? | -1 | 0 | 100* | 101* | 46* | 104*
O=C(C[C@H]1CC[C@H]2[C@@H](COC[C@H](O)CN2CC2CCCCC2)O1)NCC1CC1 | 23 | -2 | · | · | · | · | ·
COc1ccc(NC(=O)N2C[C@H]3[C@@H](c4ccccc42)[C@@H](CO)N3C(=O)C2CCCCC2)cc1 | 0 | 2 | · | · | · | · | ·
Cc1ccc(-c2cnc3c(c2)C(=O)N([C@H](C)CO)C[C@@H](C)[C@@H](CN(C)Cc2ccccc2F)O3)cc1 | 71 | 14 | 0 | · | · | · | ·
